Each structure is given as a SMILES string. Calls of active or inactive are those of the source. The calls are words filed in the database; no cut-off is given here.

In test [1] the test system is MDA-MB-231. Nature of the test: Induction of cell death in serum starved human MDA-MB-231 cells at 50 uM after 16 hrs by trypan blue dye exclusion assay. Type of test: functional. The procedure, abridged: (§1)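 Breast cancer line serum-starved 6 h, then exposed to compound (DMSO vehicle) for 16 h at a final 50 µM or 100 µM. Cells trypsinized, stained with Trypan blue and counted. Cell death expressed as percentage, relative to vehicle. Mean ± SEM of three independent experiments, paired comparison to DMSO control.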

The subject of test [2] is MDA-MB-231. Description: Induction of apoptosis in serum starved human MDA-MB-231 cells assessed as caspase-3 activation at 100 uM after 16 hrs by Western blotting method. Type of test: functional, cell-based. The procedure, abridged: (§2)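 MDA-MB-231 cells serum-starved 6 h, then exposed to DMSO vehicle, etoposide, AVPI-NH₂ or analogs at one final concentration (50 or 100 µM, per line), harvested; caspase-3 and caspase-9 activation assessed by Western blotting. Quantification as mean ± SEM of three independent experiments.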
For orientation: In western blotting, separated proteins are transferred to a membrane and probed.

The test system of test [3] is MDA-MB-231. Description: Induction of cell death in serum starved human MDA-MB-231 cells at 100 uM after 16 hrs by trypan blue dye exclusion assay. Type of test: functional. The gist of the method: as §1
In test [4] the test system is MDA-MB-231. Description: Induction of apoptosis in serum starved human MDA-MB-231 cells assessed as caspase-9 activation at 100 uM after 16 hrs by Western blotting method. Type of test: functional, cell-based. The procedure, abridged:
as §2

In test [5] the test system is MDA-MB-231. Description: Induction of apoptosis in serum starved human MDA-MB-231 cells assessed as caspase-9 activation after 16 hrs by Western blotting method. Type of test: functional, cell-based. The note with it: MDA-MB-231, 16 h. The gist of the method: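 MDA-MB-231 cells serum-starved 6 h, treated 16 h across a concentration series (about 12.5–125 µM), harvested; total and cleaved caspase-9 immunoblotted and quantified. Mean ± SEM of two independent experiments; significance versus paired DMSO condition.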

Test [6] deals with MDA-MB-231. Description: Induction of apoptosis in serum starved human MDA-MB-231 cells assessed as caspase-9 activation at 50 uM after 16 hrs by Western blotting method. In kind it is functional, cell-based. The gist of the method:
as §2

The test system of test [7] is MDA-MB-231. Description: Induction of apoptosis in serum starved human MDA-MB-231 cells assessed as caspase-3 activation at 50 uM after 16 hrs by Western blotting method. In kind it is functional, cell-based. The procedure, abridged:
as §2

For the molecule `C=CCN(NC(=O)[C@H](C)N)C(=O)N1CCC[C@H]1C(=O)NC(c1ccccc1)c1ccccc1`, the outcome in test [1] was inactive. In addition, the outcome in test [2] and in test [4] was Active. In test [3], this molecule had an Activity of 50%.

Take `C[C@H](N)C(=O)NN(Cc1ccccc1)C(=O)N1CCC[C@H]1C(=O)NC(c1ccccc1)c1ccccc1`: the EC50 (as a rule, the concentration giving half of the maximal effect) in test [5] was found to be 50.2 µM. The outcome in test [6], in test [1], in test [2], in test [7] and in test [4] was Active. The molecule also gave an Activity in test [3] of 50%.

With `C#CCN(NC(=O)[C@H](C)N)C(=O)N1CCC[C@H]1C(=O)NC(c1ccccc1)c1ccccc1`, the result in test [1] was inactive. Further, the result in test [2] and in test [4] was Active. The Activity in test [3] was 50%.

Turning to `COc1cc([C@@H]2c3cc4c(cc3[C@@H](O[C@@H]3O[C@@H]5CO[C@@H](C)O[C@H]5[C@H](O)[C@H]3O)[C@H]3COC(=O)[C@H]23)OCO4)cc(OC)c1O` [ETOPOSIDE], the outcome in test [6] was inactive. Further, the Activity in test [1] is reported as 50%. Also, the outcome in test [7] was Active.

Regarding `C[C@H](N)C(=O)NN(C)C(=O)N1CCC[C@H]1C(=O)NC(c1ccccc1)c1ccccc1`, the result in test [1], in test [2] and in test [4] was Active. In test [3], the Activity came out at 50%.

On to `C[C@H](N)C(=O)NNC(=O)N1CCC[C@H]1C(=O)NC(c1ccccc1)c1ccccc1`, for which, in test [5], the EC50 amounted to 73.4 µM. Moreover, the outcome in test [1], in test [2] and in test [4] was Active. The Activity in test [3] is listed as 50%.

Source of the values: ChEMBL document CHEMBL3352282, “Design and synthesis of novel azapeptide activators of apoptosis mediated by caspase-9 in cancer cells” (Bioorg Med Chem Lett, 2014).
